Data: ChEMBL document CHEMBL4842397, “Macrocyclization as a Source of Desired Polypharmacology. Discovery of Triple PI3K/mTOR/PIM Inhibitors” (ACS Med Chem Lett, 2021)
Values belong to the compound of their own block, whether it stands above or below them.

Key:
[1] = molecular target: Serine/threonine-protein kinase pim-1 (Homo sapiens, UniProt P11309); assay: Inhibition of human PIM1 using ARKRRRHPSGPPTA as substrate measured after 1.5 hrs by ADP hunter plus assay
[2] = molecular target: Serine/threonine-protein kinase mTOR (Homo sapiens, UniProt P42345); assay: Inhibition of mTOR (unknown origin) by LanthaScreen assay
[3] = molecular target: Phosphatidylinositol 4,5-bisphosphate 3-kinase catalytic subunit alpha isoform (Homo sapiens, UniProt P42336); assay: Inhibition of PI3Kalpha (unknown origin) by ADP-Glo assay
[4] = Volume of distribution at steady state in BALB/c mouse at 1 mg/kg, iv; assay type: ADME, organism-based; settings: in vivo
Method in brief: (§1)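 Preliminary single-dose pharmacokinetics in BALB-C mice, given I.V. or P.O. Units: AUC h.ng/mL, T1/2 h, Cl L/h/kg, Vd L/kg, Cmax ng/mL, Tmax h. Bioavailability is the absorbed fraction at the doses tested.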

[5] = molecular target: PI3-kinase p110-delta/p85-alpha (Homo sapiens, UniProt O00329); assay: Inhibition of human PI3K p110delta/p85alpha by HTRF assay; assay type: protein-complex assay
Method in brief: (§2)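 Ki from an HTRF assay on each PI3K isoform, reported in nM as the average of two independent experiments.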

[6] = Microsomal stability in human liver microsomes incubated for 30 mins by LC-MS/MS analysis; assay type: ADME, Microsome; settings: read-out: Stabilty
[7] = molecular target: PI3-kinase p110-alpha/p85-alpha (Homo sapiens, UniProt P42336); assay: Inhibition of human PI3K p110alpha/p85alpha by HTRF assay; assay type: protein-complex assay; method in brief: as §2
[8] = molecular target: PI3K/mTOR (Homo sapiens); assay: Inhibition of PI3K/mTOR in human MV4-11 cells assessed as Akt phosphorylation at Ser473 measured after over night incubation by lotting based cellular assay
[9] = Microsomal stability in mouse liver microsomes incubated for 30 mins by LC-MS/MS analysis; assay type: ADME, Microsome; settings: read-out: Stabilty
[10] = AUClast in BALB/c mouse at 1 mg/kg, iv; assay type: ADME, organism-based; parameters: route intravenous, time 0 - last, dose 1 mg/kg; settings: in vivo; method in brief: as §1
[11] = Microsomal stability in rat liver microsomes incubated for 30 mins by LC-MS/MS analysis; assay type: ADME, Microsome; settings: read-out: Stabilty
[12] = Oral bioavailability in BALB/c mouse at 10 mg/kg; assay type: ADME, organism-based; settings: in vivo; method in brief: as §1
[13] = Clearance in BALB/c mouse at 1 mg/kg, iv; assay type: ADME, organism-based; settings: in vivo; method in brief: as §1
[14] = Tmax in BALB/c mouse at 10 mg/kg, po; assay type: ADME, organism-based; settings: in vivo; method in brief: as §1
[15] = molecular target: Voltage-gated inwardly rectifying potassium channel KCNH2 (Homo sapiens, UniProt Q12809); assay: Inhibition of human ERG at < 30 uM
[16] = molecular target: PI3K p110 beta/p85 alpha (Homo sapiens, UniProt P42338); assay: Inhibition of human PI3K p110beta/p85alpha by HTRF assay; assay type: protein-complex assay; method in brief: as §2
[17] = molecular target: Cytochrome P450 2C9 (Homo sapiens, UniProt P11712); assay: Inhibition of CYP2C9 (unknown origin); assay type: ADME
[18] = molecular target: Serine/threonine-protein kinase PIM (Homo sapiens, UniProt P11309+Q9P1W9+Q86V86); assay: Inhibition of PIM in human MV4-11 cells assessed as BAD phosphorylation at Ser112 measured after over night incubation by lotting based cellular assay; assay type: cell-based
[19] = molecular target: Phosphatidylinositol 4,5-bisphosphate 3-kinase catalytic subunit gamma isoform (Homo sapiens, UniProt P48736); assay: Inhibition of human PI3Kgamma by HTRF assay; method in brief: as §2
[20] = molecular target: Serine/threonine-protein kinase pim-2 (Homo sapiens, UniProt Q9P1W9); assay: Inhibition of PIM2 (unknown origin) using ARKRRRHPSGPPTA as peptide substrate by ADP Hunter Plus assay
[21] = Half life in BALB/c mouse at 10 mg/kg, po; assay type: ADME, organism-based; settings: in vivo; method in brief: as §1
[22] = AUClast in BALB/c mouse at 10 mg/kg, po; assay type: ADME, organism-based; parameters: time 0 - last, route oral, dose 10 mg/kg; settings: in vivo; method in brief: as §1
[23] = Half life in BALB/c mouse at 1 mg/kg, iv; assay type: ADME, organism-based; settings: in vivo; method in brief: as §1
[24] = molecular target: Serine/threonine-protein kinase pim-3 (Homo sapiens, UniProt Q86V86); assay: Inhibition of PIM3 (unknown origin) using ARKRRRHPSGPPTA as peptide substrate by ADP Hunter Plus assay
[25] = AUClast in BALB/c mouse at 0.7 mg/kg, iv; assay type: ADME, organism-based; parameters: route intravenous, time 0 - last, dose 0.7 mg/kg; settings: in vivo; method in brief: as §1
[26] = AUClast in BALB/c mouse at 5 mg/kg, po; assay type: ADME, organism-based; parameters: route oral, time 0 - last, dose 5 mg/kg; settings: in vivo; method in brief: as §1
[27] = Half life in BALB/c mouse at 5 mg/kg, po; assay type: ADME, organism-based; settings: in vivo; method in brief: as §1
[28] = Cmax in BALB/c mouse at 5 mg/kg, po; assay type: ADME, organism-based; parameters: route oral, dose 5 mg/kg; settings: in vivo; method in brief: as §1
[29] = Half life in BALB/c mouse at 0.7 mg/kg, iv; assay type: ADME, organism-based; settings: in vivo; method in brief: as §1
[30] = Oral bioavailability in BALB/c mouse at 5 mg/kg; assay type: ADME, organism-based; settings: in vivo; method in brief: as §1
[31] = Clearance in BALB/c mouse at 0.7 mg/kg, iv; assay type: ADME, organism-based; settings: in vivo; method in brief: as §1
[32] = Tmax in BALB/c mouse at 5 mg/kg, po; assay type: ADME, organism-based; settings: in vivo; method in brief: as §1
[33] = Volume of distribution at steady state in BALB/c mouse at 0.7 mg/kg, iv; assay type: ADME, organism-based; settings: in vivo, read-out: Vdss; method in brief: as §1

Sequence of Phosphatidylinositol 4,5-bisphosphate 3-kinase catalytic subunit alpha isoform (P42336 whole entry, canonical isoform): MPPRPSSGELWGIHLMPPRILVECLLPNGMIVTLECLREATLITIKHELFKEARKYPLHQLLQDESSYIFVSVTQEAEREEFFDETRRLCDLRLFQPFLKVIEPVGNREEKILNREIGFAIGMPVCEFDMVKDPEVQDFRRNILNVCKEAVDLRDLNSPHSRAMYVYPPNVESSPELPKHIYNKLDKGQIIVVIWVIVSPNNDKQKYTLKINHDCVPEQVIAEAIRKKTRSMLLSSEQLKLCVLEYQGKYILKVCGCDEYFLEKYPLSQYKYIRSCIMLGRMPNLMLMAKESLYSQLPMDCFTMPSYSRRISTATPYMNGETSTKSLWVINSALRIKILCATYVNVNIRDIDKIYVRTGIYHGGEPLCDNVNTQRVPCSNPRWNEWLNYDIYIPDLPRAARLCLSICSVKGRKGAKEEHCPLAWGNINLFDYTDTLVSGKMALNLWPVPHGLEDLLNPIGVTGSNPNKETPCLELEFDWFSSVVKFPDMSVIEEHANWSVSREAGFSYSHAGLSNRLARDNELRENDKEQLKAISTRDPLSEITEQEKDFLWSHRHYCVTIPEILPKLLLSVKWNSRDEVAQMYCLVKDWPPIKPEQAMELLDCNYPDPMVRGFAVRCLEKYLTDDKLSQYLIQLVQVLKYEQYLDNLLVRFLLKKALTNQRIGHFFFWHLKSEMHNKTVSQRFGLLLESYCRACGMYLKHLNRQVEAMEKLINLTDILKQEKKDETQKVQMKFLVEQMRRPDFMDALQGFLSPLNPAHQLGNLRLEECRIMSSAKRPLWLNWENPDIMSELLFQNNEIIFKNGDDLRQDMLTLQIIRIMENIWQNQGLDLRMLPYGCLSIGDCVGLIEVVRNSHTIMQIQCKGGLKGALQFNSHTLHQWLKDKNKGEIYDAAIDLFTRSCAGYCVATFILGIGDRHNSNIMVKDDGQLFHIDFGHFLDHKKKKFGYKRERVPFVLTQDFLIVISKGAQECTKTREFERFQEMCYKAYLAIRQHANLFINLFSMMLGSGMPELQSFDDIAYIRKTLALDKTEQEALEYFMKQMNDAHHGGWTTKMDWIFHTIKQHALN
Sequence of Serine/threonine-protein kinase pim-1 (P11309 whole entry): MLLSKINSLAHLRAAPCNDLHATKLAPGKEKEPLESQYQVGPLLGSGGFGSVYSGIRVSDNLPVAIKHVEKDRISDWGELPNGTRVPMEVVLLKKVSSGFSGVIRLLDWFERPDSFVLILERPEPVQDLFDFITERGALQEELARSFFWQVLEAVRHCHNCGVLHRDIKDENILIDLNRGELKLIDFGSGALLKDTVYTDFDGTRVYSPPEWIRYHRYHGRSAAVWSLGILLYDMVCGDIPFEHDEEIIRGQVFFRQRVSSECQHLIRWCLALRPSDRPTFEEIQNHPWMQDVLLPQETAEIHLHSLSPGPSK
Sequence of Serine/threonine-protein kinase pim-2 (Q9P1W9 whole entry): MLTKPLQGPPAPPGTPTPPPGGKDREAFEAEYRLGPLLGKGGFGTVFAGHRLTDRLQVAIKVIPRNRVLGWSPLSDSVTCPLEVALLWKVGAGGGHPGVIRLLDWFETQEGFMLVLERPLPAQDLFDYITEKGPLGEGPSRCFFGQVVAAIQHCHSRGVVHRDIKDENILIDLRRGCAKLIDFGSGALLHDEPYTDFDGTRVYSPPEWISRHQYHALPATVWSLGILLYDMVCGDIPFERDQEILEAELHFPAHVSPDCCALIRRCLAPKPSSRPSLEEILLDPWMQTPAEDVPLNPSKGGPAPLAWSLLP
Sequence of Voltage-gated inwardly rectifying potassium channel KCNH2 (Q12809 whole entry): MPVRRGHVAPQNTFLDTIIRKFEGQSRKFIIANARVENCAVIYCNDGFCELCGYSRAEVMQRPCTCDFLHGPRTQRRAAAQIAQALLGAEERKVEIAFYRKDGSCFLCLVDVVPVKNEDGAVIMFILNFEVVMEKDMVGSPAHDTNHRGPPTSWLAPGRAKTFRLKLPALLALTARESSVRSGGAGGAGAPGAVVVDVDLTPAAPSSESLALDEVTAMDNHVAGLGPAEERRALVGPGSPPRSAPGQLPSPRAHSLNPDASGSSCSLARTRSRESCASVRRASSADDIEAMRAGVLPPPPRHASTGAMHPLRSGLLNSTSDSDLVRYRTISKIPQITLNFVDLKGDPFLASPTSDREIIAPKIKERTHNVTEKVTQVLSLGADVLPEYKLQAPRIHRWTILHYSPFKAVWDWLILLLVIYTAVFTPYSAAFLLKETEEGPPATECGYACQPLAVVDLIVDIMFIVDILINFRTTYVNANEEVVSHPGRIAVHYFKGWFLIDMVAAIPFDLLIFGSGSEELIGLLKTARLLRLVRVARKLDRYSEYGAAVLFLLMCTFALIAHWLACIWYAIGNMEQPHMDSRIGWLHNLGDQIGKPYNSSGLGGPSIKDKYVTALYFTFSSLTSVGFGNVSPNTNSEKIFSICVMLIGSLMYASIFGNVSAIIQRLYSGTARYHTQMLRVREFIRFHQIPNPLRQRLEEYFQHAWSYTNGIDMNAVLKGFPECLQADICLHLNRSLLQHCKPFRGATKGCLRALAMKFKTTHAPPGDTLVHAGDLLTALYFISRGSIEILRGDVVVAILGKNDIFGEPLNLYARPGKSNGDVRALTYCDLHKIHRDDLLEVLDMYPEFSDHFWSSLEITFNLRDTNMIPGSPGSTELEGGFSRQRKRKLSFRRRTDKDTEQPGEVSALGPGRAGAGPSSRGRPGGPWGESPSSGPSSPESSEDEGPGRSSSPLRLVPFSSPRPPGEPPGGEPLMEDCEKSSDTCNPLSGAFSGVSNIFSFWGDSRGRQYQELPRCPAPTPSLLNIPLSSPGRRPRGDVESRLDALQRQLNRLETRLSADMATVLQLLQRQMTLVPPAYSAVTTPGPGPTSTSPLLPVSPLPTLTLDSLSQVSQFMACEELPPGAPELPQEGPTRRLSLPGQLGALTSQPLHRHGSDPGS
Sequence of Phosphatidylinositol 4,5-bisphosphate 3-kinase catalytic subunit gamma isoform (P48736 whole entry, canonical isoform): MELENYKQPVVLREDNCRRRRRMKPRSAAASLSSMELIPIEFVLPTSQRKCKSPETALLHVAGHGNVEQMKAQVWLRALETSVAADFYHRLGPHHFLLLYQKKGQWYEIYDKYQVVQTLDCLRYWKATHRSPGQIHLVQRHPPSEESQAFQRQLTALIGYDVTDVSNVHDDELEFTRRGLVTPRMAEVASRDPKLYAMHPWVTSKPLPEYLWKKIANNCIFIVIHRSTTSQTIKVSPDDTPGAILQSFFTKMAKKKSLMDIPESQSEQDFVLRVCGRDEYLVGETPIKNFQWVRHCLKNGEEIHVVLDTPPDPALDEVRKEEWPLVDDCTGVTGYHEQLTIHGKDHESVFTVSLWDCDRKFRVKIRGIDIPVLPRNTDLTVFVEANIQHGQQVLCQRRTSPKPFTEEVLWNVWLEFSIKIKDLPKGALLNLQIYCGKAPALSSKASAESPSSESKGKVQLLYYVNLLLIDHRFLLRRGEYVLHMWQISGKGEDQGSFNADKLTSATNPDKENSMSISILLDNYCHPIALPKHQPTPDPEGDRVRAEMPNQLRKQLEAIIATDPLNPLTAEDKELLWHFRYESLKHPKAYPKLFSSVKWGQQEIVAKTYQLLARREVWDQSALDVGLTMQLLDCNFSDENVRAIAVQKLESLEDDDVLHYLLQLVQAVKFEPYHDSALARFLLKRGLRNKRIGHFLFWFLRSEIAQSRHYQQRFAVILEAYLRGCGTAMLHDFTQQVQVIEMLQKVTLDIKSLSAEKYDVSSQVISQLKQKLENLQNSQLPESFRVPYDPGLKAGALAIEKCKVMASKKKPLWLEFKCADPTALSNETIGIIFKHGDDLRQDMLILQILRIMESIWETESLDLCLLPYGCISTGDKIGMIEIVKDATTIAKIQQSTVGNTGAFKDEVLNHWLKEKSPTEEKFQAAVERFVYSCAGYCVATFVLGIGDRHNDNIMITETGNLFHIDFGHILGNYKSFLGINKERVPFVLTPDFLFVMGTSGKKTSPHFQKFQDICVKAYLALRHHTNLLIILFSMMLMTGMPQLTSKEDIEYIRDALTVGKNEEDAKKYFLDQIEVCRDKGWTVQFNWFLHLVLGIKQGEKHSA
Sequence of PI3-kinase p110-alpha/p85-alpha (P27986 whole entry): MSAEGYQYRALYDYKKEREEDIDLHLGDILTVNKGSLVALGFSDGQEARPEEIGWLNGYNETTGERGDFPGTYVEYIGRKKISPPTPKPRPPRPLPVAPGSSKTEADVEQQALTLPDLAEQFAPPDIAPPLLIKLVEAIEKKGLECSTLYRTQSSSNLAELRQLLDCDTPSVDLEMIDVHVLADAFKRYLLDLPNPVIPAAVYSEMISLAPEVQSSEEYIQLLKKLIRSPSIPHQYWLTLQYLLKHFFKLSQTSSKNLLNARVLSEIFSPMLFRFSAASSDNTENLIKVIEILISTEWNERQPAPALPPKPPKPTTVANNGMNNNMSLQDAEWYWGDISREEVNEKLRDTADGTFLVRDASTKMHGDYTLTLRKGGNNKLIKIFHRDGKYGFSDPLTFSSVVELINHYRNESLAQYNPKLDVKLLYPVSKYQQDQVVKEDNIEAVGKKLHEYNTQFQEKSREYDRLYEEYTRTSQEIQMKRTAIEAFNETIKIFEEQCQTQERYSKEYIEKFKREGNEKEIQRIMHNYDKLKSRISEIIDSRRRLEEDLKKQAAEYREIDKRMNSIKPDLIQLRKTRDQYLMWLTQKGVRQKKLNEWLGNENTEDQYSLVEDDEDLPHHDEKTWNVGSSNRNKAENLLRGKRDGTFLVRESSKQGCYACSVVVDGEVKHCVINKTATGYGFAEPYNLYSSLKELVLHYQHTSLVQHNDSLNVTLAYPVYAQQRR
Sequence of PI3-kinase p110-alpha/p85-alpha (P42336 whole entry): as the sequence (P42336 whole entry, canonical isoform) above

IC50 [1]: 43.8 nM | IC50 [2]: > 10000 nM | IC50 [3]: 7.4 nM
Structure (SMILES): COc1ncc2cc1NS(=O)(=O)c1cccc(c1)C(=O)NCC1=C(C)C=C(S1)c1ncnc3c1SC2=C3

IC50 [1]: 12.9 nM | IC50 [2]: 5700 nM | IC50 [3]: 17 nM
Structure (SMILES): COc1ncc2cc1NS(=O)(=O)c1cccc(c1)C(=O)NCC1=CC=C(S1)c1ncnc3c1SC2=C3

IC50 [1]: 178 nM | IC50 [2]: 197 nM | IC50 [3]: 0.43 nM
Structure (SMILES): COc1ncc2cc1NS(=O)(=O)c1cccc(c1)C(=O)NCCn1cc(cn1)-c1ncnc3c1SC2=C3C

IC50 [1]: 65.7 nM | IC50 [2]: 5570 nM | IC50 [3]: 6.91 nM
Structure (SMILES): COc1ccc2cc1C(=O)NCC1=CC=C(S1)c1ncnc3c1SC(=C3)c1cnc(OC)c(c1)NS2(=O)=O

IC50 [1]: 11.1 nM | IC50 [2]: > 10000 nM | IC50 [3]: 6.28 nM
Structure (SMILES): COc1ncc2cc1NS(=O)(=O)c1ccc(Cl)c(c1)C(=O)NCC1=CC=C(S1)c1ncnc3c1SC2=C3

IC50 [1]: 14.6 nM | IC50 [2]: 2100 nM | IC50 [3]: 6.34 nM
Structure (SMILES): COc1ncc2cc1NS(=O)(=O)c1ccc(F)c(c1)C(=O)NCC1=CC=C(S1)c1ncnc3c1SC2=C3

Vd [4]: 0.31 L/kg | Ki [5]: 0.08 nM | remaining at 0.5 h [6]: > 98% | Ki [7]: 0.25 nM | EC50 [8]: < 1 nM | remaining at 0.5 h [9]: 90% | AUC(0-t) [10]: 16600 ng·h/mL | remaining at 0.5 h [11]: 87% | bioavailability [12]: 35.1% | clearance [13]: 1 mL/min/kg | Tmax [14]: 0.25 h | Ki [16]: 0.37 nM | IC50 [17]: 4610 nM | EC50 [18]: 34 nM | Ki [19]: 0.44 nM | IC50 [20]: 13.3 nM | IC50 [1]: 18.1 nM | IC50 [2]: 138 nM | half-life [21]: 23.4 h | AUC(0-t) [22]: 58200 ng·h/mL | half-life [23]: 3.66 h | IC50 [3]: 0.23 nM | IC50 [24]: 4.39 nM
Structure (SMILES): COc1ncc2cc1NS(=O)(=O)c1cccc(c1)C(=O)NCC1=CC=C(S1)c1ncnc3c1SC2=C3C
inhibition (INH) [15]: Not Active

Ki [5]: 0.13 nM | remaining at 0.5 h [6]: > 98% | Ki [7]: 0.27 nM | EC50 [8]: < 1 nM | AUC(0-t) [25]: 11200 ng·h/mL | AUC(0-t) [26]: 99100 ng·h/mL | half-life [27]: 14.6 h | Cmax [28]: 9370 ng/mL | Ki [16]: 0.31 nM | EC50 [18]: 60 nM | Ki [19]: 0.17 nM | half-life [29]: 2.96 h | bioavailability [30]: 124% | clearance [31]: 1.05 mL/min/kg | IC50 [20]: 8.04 nM | IC50 [1]: 22.3 nM | Tmax [32]: 5 h | IC50 [2]: 74.5 nM | Vd [33]: 0.26 L/kg | IC50 [3]: 0.13 nM | IC50 [24]: 5.75 nM
Structure (SMILES): COc1ncc2cc1NS(=O)(=O)c1ccc(F)c(c1)C(=O)NCC1=CC=C(S1)c1ncnc3c1SC2=C3C
inhibition (INH) [15]: Not Active

IC50 [1]: 44 nM | IC50 [2]: > 10000 nM | IC50 [3]: 3.15 nM
Structure (SMILES): COc1ncc2cc1NS(=O)(=O)c1cccc(c1)C(=O)NC[C@H]1CCN(C1)c1ncnc3c1SC2=C3C

IC50 [1]: 42.9 nM | IC50 [2]: 175 nM | IC50 [3]: 19 nM
Structure (SMILES): COc1ncc2cc1NS(=O)(=O)c1cccc(c1)C(=O)NCc1cncc(c1)-c1ncnc3c1SC2=C3C

More lines, now with the values behind:

Structure (SMILES): COc1ncc2cc1NS(=O)(=O)c1cccc(c1)C(=O)NCc1csc(c1)-c1ncnc3c1SC2=C3
IC50 [1]: 13.1 nM | IC50 [2]: > 10000 nM | IC50 [3]: 28.9 nM

Structure (SMILES): COc1ncc2cc1NS(=O)(=O)c1cccc(c1)C(=O)NCC1=CC=C(O1)c1ncnc3c1SC2=C3
IC50 [1]: 247 nM | IC50 [2]: > 10000 nM | IC50 [3]: 381 nM

Structure (SMILES): COc1ncc2cc1NS(=O)(=O)c1cccc(c1)C(=O)NCc1cc(ccn1)-c1ncnc3c1SC2=C3
IC50 [1]: 649 nM | IC50 [2]: > 10000 nM | IC50 [3]: 50.2 nM

Structure (SMILES): COc1ncc(-c2sc3c(-c4cccs4)ncnc3c2C)cc1NS(=O)(=O)c1ccccc1
IC50 [1]: > 10000 nM | IC50 [2]: > 1000 nM | IC50 [3]: 36.2 nM

Structure (SMILES): COc1ncc2cc1NS(=O)(=O)c1cccc(c1)C(=O)NC[C@@H]1CCN(C1)c1ncnc3c1SC2=C3C
IC50 [1]: 122 nM | IC50 [2]: > 10000 nM | IC50 [3]: 3.08 nM

Structure (SMILES): COc1ncc2cc1NS(=O)(=O)c1cccc(c1)C(=O)NCc1cc(cs1)-c1ncnc3c1SC2=C3
IC50 [1]: 154 nM | IC50 [2]: > 10000 nM | IC50 [3]: 13.7 nM

Structure (SMILES): COc1ncc2cc1NS(=O)(=O)c1cccc(c1)C(=O)NCc1cncc(c1)-c1ncnc3c1SC2=C3
IC50 [1]: 45.8 nM | IC50 [2]: > 10000 nM | IC50 [3]: 74.6 nM

Structure (SMILES): COc1ncc(-c2sc3c(-c4ccc(CNC=O)s4)ncnc3c2C)cc1NS(=O)(=O)c1ccccc1
IC50 [1]: > 10000 nM | IC50 [2]: 80.9 nM | IC50 [3]: 3.29 nM

Structure (SMILES): CNC(=O)c1cccc(S(=O)(=O)Nc2cc(-c3sc4c(-c5cccs5)ncnc4c3C)cnc2OC)c1
IC50 [1]: > 10000 nM | IC50 [2]: 604 nM | IC50 [3]: 6.72 nM

Structure (SMILES): COc1ncc2cc1NS(=O)(=O)c1cccc(c1)C(=O)NCc1cccc(c1)-c1ncnc3c1SC2=C3
IC50 [1]: 279 nM | IC50 [2]: > 10000 nM | IC50 [3]: 16.8 nM

Structure (SMILES): COc1ncc2cc1NS(=O)(=O)c1cccc(c1)C(=O)NCc1nc(cs1)-c1ncnc3c1SC2=C3
IC50 [1]: > 10000 nM | IC50 [2]: > 10000 nM | IC50 [3]: 123 nM

Structure (SMILES): COc1ncc2cc1NS(=O)(=O)c1cccc(c1)C(=O)NC[C@@H]1CN(CCO1)c1ncnc3c1SC2=C3C
IC50 [1]: 39.1 nM | IC50 [2]: 2030 nM | IC50 [3]: 0.66 nM

Structure (SMILES): COc1ncc2cc1NS(=O)(=O)c1cccc(c1)C(=O)NCCn1cc(cn1)-c1ncnc3c1SC2=C3
IC50 [1]: 254 nM | IC50 [2]: > 10000 nM | IC50 [3]: 58.3 nM
